From ChEMBL document CHEMBL5365533, “DNA major versus minor groove occupancy of monomeric and dimeric crystal violet derivatives. Toward structural correlations” (Bioorg Med Chem, 2023)
Calls of active or inactive are those of the source. The rule behind the calls is not given here.

Key:
[1] = Binding affinity to DDD hairpin DNA (unknown origin) assessed as binding constant at 100 uM by ITC analysis
Summary of the method: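 Isothermal titration calorimetry of DDD hairpin (10 μM in cell) titrated with ligand (100 μM in syringe), 10 mM Tris-HCl pH 7.0, 30 °C; 25 injections of 10 μL. Heats of dilution subtracted; single-site binding model fitted; K averaged from triplicate experiments.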

[2] = tested on: Calf thymus DNA; experiment: Binding affinity to calf thymus DNA assessed as change in melting temperature by UV thermal denaturation assay; assay type: nucleic-acid assay; conditions: Bos taurus
Summary of the method: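 CT DNA in 10 mM Tris-HCl pH 7.0 at a DNA:ligand ratio of 30:1, in 1 cm quartz cuvettes. Absorbance read every 2 °C from 25 to 95 °C, heating at 1 °C/min. Tm taken from first-derivative plots.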

[3] = tested on: DNA; experiment: Displacement of Ethidium bromide from A5T5 (5'-GGGAAAAATTTTTCCCCC-3') DNA (unknown origin)/EtBr complex assessed as decrease in initial absorbance of DNA by crystal violet staining based analysis; assay type: nucleic-acid assay
[4] = tested on: DNA; experiment: Displacement of Ethidium bromide from (AT)5 (5'-GGGATATA-TATATCCC-3') DNA (unknown origin)/EtBr complex assessed as decrease in initial absorbance of DNA by crystal violet staining based analysis; assay type: nucleic-acid assay
[5] = Displacement of Ethidium bromide from G5C5 (5'-AAAGGGGG-CCCCCTTT-3') DNA (unknown origin)/EtBr complex assessed as decrease in initial absorbance of DNA by crystal violet staining based analysis
[6] = Displacement of Ethidium bromide from NFAT1 (5-GAAAAA-3') hairpin DNA (unknown origin)/EtBr complex assessed as decrease in initial absorbance of DNA by crystal violet staining based analysis
[7] = Binding affinity to DDD (5-CGAATT-3') hairpin DNA (unknown origin) assessed as binding constant by isothermal titration calorimetry
[8] = tested on: AT rich DNA; experiment: Displacement of Ethidium bromide from AT3 (5'-ATATAT-3') hairpin DNA (unknown origin)/EtBr complex assessed as binding constant by crystal violet staining based analysis; assay type: nucleic-acid assay
[9] = Displacement of Ethidium bromide from STAT6 (5'-TCCTAG-3') hairpin DNA (unknown origin)/EtBr complex assessed as binding constant by crystal violet staining based analysis
[10] = Displacement of Ethidium bromide from DDD (5-CGAATT-3') hairpin DNA (unknown origin)/EtBr complex assessed as decrease in initial absorbance of DNA by crystal violet staining based analysis
[11] = tested on: Calf thymus DNA; experiment: Binding affinity to calf thymus DNA assessed as hypochromic shift by UV spectroscopic analysis; assay type: nucleic-acid assay; conditions: Bos taurus
Summary of the method: (§1)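 UV titration in 10 mM Tris-HCl pH 7.0 with ligand fixed at 5.0 μM and CT DNA:ligand ratios of 0:1, 1:1, 2:1, 5:1, 10:1 and 30:1.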

[12] = Displacement of Ethidium bromide from STAT6 (5'-TCCTAG-3') hairpin DNA (unknown origin)/EtBr complex assessed as decrease in initial absorbance of DNA by crystal violet staining based analysis
[13] = tested on: Calf thymus DNA; experiment: Binding affinity to calf thymus DNA assessed as bathochromic shift by UV spectroscopic analysis; assay type: nucleic-acid assay; conditions: Bos taurus; summary of the method: as §1
[14] = Displacement of Ethidium bromide from G6 (5'-GGGGGG-3') hairpin DNA (unknown origin)/EtBr complex assessed as decrease in initial absorbance of DNA by crystal violet staining based analysis
[15] = tested on: Calf thymus DNA; experiment: Binding affinity to calf thymus DNA in Tris-HCl buffer at pH 7.0 assessed as minimal change in viscosity incubated for 30 mins by Ostwald viscometer analysis; assay type: nucleic-acid assay; conditions: Bos taurus
Summary of the method: (§2)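 Ostwald viscometer at 23.0 ± 1 °C. CT DNA held at 300 μM/bp in 10 mM Tris-HCl pH 7.0 with ligand or ethidium at 0–26 μM, incubated 30 min before timing flow. (η/η0)^1/3 plotted against [ligand]/[DNA]; three replicates, SD shown.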

[16] = tested on: Calf thymus DNA; experiment: Binding affinity to calf thymus DNA in Tris-HCl buffer at pH 7.0 assessed as rigidification of DNA from intercalation of drug incubated for 30 mins by Ostwald viscometer analysis; assay type: nucleic-acid assay; conditions: Bos taurus; summary of the method: as §2
[17] = tested on: AT rich DNA; experiment: Displacement of Ethidium bromide from AT3 (5'-ATATAT-3') hairpin DNA (unknown origin)/EtBr complex assessed as decrease in initial absorbance of DNA by crystal violet staining based analysis; assay type: nucleic-acid assay
[18] = tested on: Calf thymus DNA; experiment: Binding affinity to calf thymus DNA in Tris-HCl buffer at pH 7.0 assessed as lengthening of DNA from intercalation of drug incubated for 30 mins by Ostwald viscometer analysis; assay type: nucleic-acid assay; conditions: Bos taurus; summary of the method: as §2
[19] = Displacement of Ethidium bromide from cMyc (5'-CACGTG-3') hairpin DNA (unknown origin)/EtBr complex assessed as decrease in initial absorbance of DNA by crystal violet staining based analysis
[20] = Displacement of Ethidium bromide from NFAT1 (5-GAAAAA-3') hairpin DNA (unknown origin)/EtBr complex assessed as binding constant by crystal violet staining based analysis
[21] = Displacement of Ethidium bromide from cMyc (5'-CACGTG-3') hairpin DNA (unknown origin)/EtBr complex assessed as binding constant by crystal violet staining based analysis
[22] = biological target: DNA; experiment: Binding affinity to pUC-19 plasmid DNA (unknown origin) assessed as DNA cleavage incubated for 30 mins in presence of BamHI restriction enzyme by ethidium bromide staining based agarose gel electrophoresis analysis; assay type: nucleic-acid assay
Summary of the method: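 pUC-19 linearized with AlwNI (37 °C, 30 min), enzyme heat-killed at 80 °C for 20 min, then incubated with varying ligand concentrations. BamHI digestion for 30 min at 37 °C. Run on 1% agarose containing ethidium bromide, 120 V for 40 min; visualized by UV transillumination.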

[23] = tested on: Calf thymus DNA; experiment: Ratio of Kapp for displacement of ethidium bromide from calf thymus DNA/EtBr complex to Kapp for displacement of ethidium bromide from calf thymus DNA/EtBr in presence of methyl green; assay type: nucleic-acid assay; conditions: Bos taurus
Summary of the method: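 Fluorescence titration of CT DNA (1.0 μM/bp) plus ethidium (0.5 μM), with or without netropsin or methyl green (0.5 μM each), against increasing ligand in 10 mM Tris-HCl pH 7.0. Excitation 520 nm, emission 590 nm, read after 3 min equilibration. C50 is the concentration giving 50% fluorescence loss; Kapp = 9.5×10^6 M⁻¹ × C_ethidium/C50.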

[24] = tested on: Calf thymus DNA; experiment: Binding affinity to calf thymus DNA in Tris-HCl buffer at pH 7.0 assessed as change in entropy at 100 uM by isothermal titration […] analysis; assay type: nucleic-acid assay; conditions: Bos taurus
Summary of the method: (§3)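 ITC of CT DNA (100 μM/bp in cell) titrated with ligand (100 μM in syringe), 10 mM Tris-HCl pH 7.0; 25 injections of 10 μL at 30 °C, or for one ligand 50 injections of 5 μL at 27 °C. Buffer-into-DNA heats subtracted; single-site model gives K, N, ΔH and ΔS.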

[25] = tested on: Calf thymus DNA; experiment: Binding affinity to calf thymus DNA in Tris-HCl buffer at pH 7.0 assessed as change in enthalpy at 100 uM by isothermal titration […] analysis; assay type: nucleic-acid assay; conditions: Bos taurus; summary of the method: as §3
[26] = tested on: Calf thymus DNA; experiment: Binding affinity to calf thymus DNA in Tris-HCl buffer at pH 7.0 assessed as differential groove occupancy at 100 uM by ITC analysis; assay type: nucleic-acid assay; conditions: Bos taurus; summary of the method: as §3
[27] = tested on: Calf thymus DNA; experiment: Binding affinity to calf thymus DNA in Tris-HCl buffer at pH 7.0 assessed as decrease in viscosity incubated for 30 mins by Ostwald viscometer analysis; assay type: nucleic-acid assay; conditions: Bos taurus; summary of the method: as §2
[28] = Binding affinity to DDD hairpin DNA (unknown origin) in Tris-HCl buffer at pH 5.0 assessed as reduction in base stacking band formation at 280nm at 1 mM incubated for 5 mins by CD spectra analysis
Summary of the method: (§4)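 Ligand (1 mM stock) added in small aliquots to DDD hairpin (8.8 μM) in 10 mM Tris-HCl pH 5.0; mixed by inversion and incubated 5 min at 20 °C. CD recorded 215–350 nm in 0.5 nm steps as the average of three scans.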

[29] = Binding affinity to DDD hairpin DNA (unknown origin) in Tris-HCl buffer at pH 5.0 assessed as negligible changes in helicity band formation at 245nm at 1 mM incubated for 5 mins by CD spectra analysis; summary of the method: as §4
[30] = Binding affinity to DDD hairpin DNA (unknown origin) in Tris-HCl buffer at pH 5.0 assessed as negative induced CD bands formation at 310nm at 1 mM incubated for 5 mins by CD spectra analysis; summary of the method: as §4

Compound | K [1] | ΔTm [2] | C50 [3] | C50 [4] | C50 [5] | C50 [6] | C50 [10] | C50 [12] | C50 [14] | C50 [17] | C50 [19] | also measured
CC1=CC(=[N+](C)C)C=CC1=C(c1ccc(N(C)C)cc1C)c1ccc(N(C)C)cc1C | 1.2 10^5/M | 2.6 °C | 2.4 µM | 2.3 µM | 7.21 µM |  |  |  |  |  |  | 
CN(C)c1ccc(C(=C2C=CC(=[N+](C)C)C=C2)c2ccccc2-c2ccccc2-c2ccccc2C(=C2C=CC(=[N+](C)C)C=C2)c2ccc(N(C)C)cc2)cc1 | 21.1 10^5/M | 3.6 °C |  |  |  | 0.69 µM | 0.54 µM | 0.56 µM | 0.51 µM | 1.11 µM | 0.57 µM | K [7]: 21.1 10^5/M; K [8]: 0.32 10^5/M; K [9]: 1.8 10^5/M; Activity [11]: Active; Activity [13]: Active; Activity [15]: Dose-Dependent Effect; Activity [16]: Active; Activity [18]: Active; K [20]: 1.14 10^5/M; K [21]: 114000 M⁻¹; IC50 [22]: 67 µM
CN(C)c1ccc(C(=C2C=CC(=[N+](C)C)C(c3ccccc3)=C2)c2ccc(N(C)C)c(-c3ccccc3)c2)cc1-c1ccccc1 | 48.7 10^5/M | 2.2 °C | 3.13 µM | 2.71 µM | 3.36 µM |  |  |  |  |  |  | 
CN(C)c1ccc(C(=C2C=CC(=[N+](C)C)C=C2)c2ccc(-c3cc4c(cc3-c3ccc(C(=C5C=CC(=[N+](C)C)C=C5)c5ccc(N(C)C)cc5)cc3)OCO4)cc2)cc1 | 2.4 10^5/M | 2.6 °C |  |  |  | 1.23 µM | 1.47 µM | 1.32 µM | 1.25 µM | 1.36 µM | 1.42 µM | 
CN(C)c1ccc(C(=C2C=CC(=[N+](C)C)C=C2)c2ccc3cc(N(C)C)ccc3c2)cc1 | 3.1 10^5/M | 4.6 °C | 0.52 µM | 0.32 µM | 0.88 µM |  |  |  |  |  |  | 
CN(C)c1ccc(C(=C2C=CC(=[N+](C)C)C=C2)c2ccc(N(C)C)c(-c3ccccc3)c2)cc1-c1ccccc1 | 0.3 10^5/M | 1.6 °C | 1.83 µM | 1.81 µM | 2.09 µM |  |  |  |  |  |  | 
CN(C)c1ccc(C(=C2C=CC(=[N+](C)C)C=C2)c2ccc(N(C)C)c(-c3ccccc3)c2)cc1 | 96.4 10^5/M | 6.2 °C | 2.61 µM | 2.75 µM | 2.99 µM |  |  |  |  |  |  | Ratio [23]: 2.3
CN(C)c1ccc(C(=C2C=CC(=[N+](C)C)C=C2)c2ccc(C#Cc3cc4c(cc3C#Cc3ccc(C(=C5C=CC(=[N+](C)C)C=C5)c5ccc(N(C)C)cc5)cc3)OCO4)cc2)cc1 | 0.5 10^5/M | 2.6 °C |  |  |  | 2.22 µM | 1.27 µM | 1.91 µM | 1.32 µM | 1.52 µM | 1.95 µM | 
CN(C)c1ccc(C(=C2C=CC(=[N+](C)C)C=C2)c2ccc(/C=C/c3cc4c(cc3/C=C/c3ccc(C(=C5C=CC(=[N+](C)C)C=C5)c5ccc(N(C)C)cc5)cc3)OCO4)cc2)cc1 | 7.5 10^5/M | 3.3 °C |  |  |  | 1.27 µM | 0.78 µM | 1.12 µM | 1.1 µM | 1.21 µM | 1.8 µM | deltaS [24]: 1.32 kJ/mol; K [7]: 7.54 10^5/M; K [8]: 5.79 10^5/M; K [9]: 2.22 10^5/M; Ratio [23]: > 8; deltaH [25]: 359 kJ/mol; Activity [26]: Active; Activity [27]: Dose-Dependent Effect; Activity [11]: Active; Activity [28]: Active; Activity [13]: Active; Activity [29]: Active; K [20]: 49.8 10^5/M; K [21]: 32000 M⁻¹; Activity [30]: Active; IC50 [22]: 5.4 µM
